Values belong to the molecule of their own block, whether it stands above or below them.
Legend:
PfGSK3 = target: T1, PfGSK3 (Plasmodium falciparum, UniProt O77344); assay: KinaseSeeker split luciferase assay on PfGSK3; type: biochemical; details: for activity on PfGSK3, in words: screen at 1 μM; for fold increase in potency on PfGSK3: compared to IKK16
T1 sequence (O77344 1-440): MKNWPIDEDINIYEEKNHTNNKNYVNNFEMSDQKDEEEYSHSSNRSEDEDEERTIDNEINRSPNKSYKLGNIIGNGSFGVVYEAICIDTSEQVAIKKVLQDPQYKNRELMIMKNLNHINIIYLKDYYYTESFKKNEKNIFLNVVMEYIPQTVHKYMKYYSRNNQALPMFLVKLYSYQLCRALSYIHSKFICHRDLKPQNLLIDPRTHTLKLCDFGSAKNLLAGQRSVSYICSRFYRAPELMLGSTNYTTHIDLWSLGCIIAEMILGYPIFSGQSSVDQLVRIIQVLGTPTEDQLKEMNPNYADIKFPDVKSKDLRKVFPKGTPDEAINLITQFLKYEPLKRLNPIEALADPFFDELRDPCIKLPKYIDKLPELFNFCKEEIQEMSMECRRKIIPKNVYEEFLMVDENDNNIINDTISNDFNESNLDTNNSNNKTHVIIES
Procedure, shortened: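 Split-luciferase binding assay: lysate with Cfluc-PfGSK3 fusion plus Fos-Nfluc, incubated 2 h with test compound in DMSO (or DMSO control) and a kinase-specific probe. Luminescence was read immediately after luciferin reagent. % inhibition = (control − sample)/control × 100. Compounds were first counter-screened against split luciferase, then screened at 1 μM.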

PfPK6 = target: T2, PfPK6 (Plasmodium falciparum, UniProt Q8IDW1); assay: KinaseSeeker split luciferase assay on PfPK6; type: biochemical; details: for remaining activity at 1 µM: read-out: PfPK6 PoC@1 μM; for activity on PfPK6, in words: screen at 1 μM; for LE PfPK6 (ligand efficiency): PfPK6 pIC50/number of heavy atoms in the molecule
T2 sequence (Q8IDW1 1-305): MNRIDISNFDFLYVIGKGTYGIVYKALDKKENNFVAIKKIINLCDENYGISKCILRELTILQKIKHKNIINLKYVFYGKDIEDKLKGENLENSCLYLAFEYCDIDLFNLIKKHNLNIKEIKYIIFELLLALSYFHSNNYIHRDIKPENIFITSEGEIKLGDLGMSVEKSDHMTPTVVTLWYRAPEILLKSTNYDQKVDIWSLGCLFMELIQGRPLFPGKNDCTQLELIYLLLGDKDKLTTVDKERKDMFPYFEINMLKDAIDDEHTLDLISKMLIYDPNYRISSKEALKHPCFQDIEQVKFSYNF

468 human kinases = assay: DiscoverX KINOMEscan panel, selectivity score; type: binding; details: for no. of kinase hits: 1 μM, 468 human kinases, PoC ≤10% (>90% inhibition)
[1] = in words; cited from earlier work
[2] = rats, in words; cited from earlier work

activity on PfGSK3, in words (PfGSK3): failed to inhibit | remaining activity at 1 µM (PfPK6): 100% | activity on PfPK6, in words (PfPK6): failed to inhibit
SMILES: c1ccc(Nc2nccc(-c3cc4ccccc4s3)n2)cc1 [Compound 4a, 4-(Benzo[b]thiophen-2-yl)-N-phenylpyrimidin-2-amine]

remaining activity at 1 µM (PfPK6): 100%
SMILES: Clc1cccc(Nc2nccc(-c3cc4ccccc4s3)n2)c1 [Compound 4c, 4-(Benzo[b]thiophen-2-yl)-N-(3-chlorophenyl)pyrimidin-2-amine]

remaining activity at 1 µM (PfPK6): 100%
SMILES: Clc1ccccc1Nc1nccc(-c2cc3ccccc3s2)n1 [Compound 4d, 4-(Benzo[b]thiophen-2-yl)-N-(2-chlorophenyl)pyrimidin-2-amine]

remaining activity at 1 µM (PfPK6): 100%
SMILES: COc1cccc(Nc2nccc(-c3cc4ccccc4s3)n2)c1 [Compound 4f, 4-(Benzo[b]thiophen-2-yl)-N-(3-methoxyphenyl)pyrimidin-2-amine]

remaining activity at 1 µM (PfPK6): 100%
SMILES: COc1ccccc1Nc1nccc(-c2cc3ccccc3s2)n1 [Compound 4g, 4-(Benzo[b]thiophen-2-yl)-N-(2-methoxyphenyl)pyrimidin-2-amine]

activity on PfGSK3, in words (PfGSK3): inactive | remaining activity at 1 µM (PfPK6): 100% | activity on PfPK6, in words (PfPK6): inactive
SMILES: c1ccc(CNc2nccc(-c3cc4ccccc4s3)n2)cc1 [Compound 4h, 4-(Benzo[b]thiophen-2-yl)-N-benzylpyrimidin-2-amine]

remaining activity at 1 µM (PfPK6): 100%
SMILES: O=C(O)c1ccc(Nc2nccc(-c3cc4ccccc4s3)n2)cc1 [Compound 6, 4-((4-(Benzo[b]thiophen-2-yl)pyrimidin-2-yl)amino)benzoic acid]

fold increase in potency on PfPK6 (PfPK6; compared to IKK16): ~4 fold
SMILES: O=C(c1ccc(Nc2nccc(-c3cc4ccccc4s3)n2)cc1)N1CCC(N2CCCCC2)CC1 [Compound 9b, [1,4′-Bipiperidin]-1′-yl(4-((4-(benzo[b]thiophen-2-yl)pyrimidin-2-yl)amino)phenyl)methanone]

fold increase in potency on PfGSK3 (PfGSK3): 2 fold | fold increase in potency on PfPK6 (PfPK6; compared to IKK16): ~3 fold
SMILES: CN1CCN(CCCNC(=O)c2ccc(Nc3nccc(-c4cc5ccccc5s4)n3)cc2)CC1 [Compound 9f, 4-((4-(Benzo[b]thiophen-2-yl)pyrimidin-2-yl)amino)-N-(3-(4-methylpiperazin-1-yl)propyl)benzamide]

no. of kinase hits (468 human kinases): 32
SMILES: O=C(NCCCN1CCOCC1)c1ccc(Nc2nccc(-c3cc4ccccc4s3)n2)cc1 [Compound 9g, 4-((4-(Benzo[b]thiophen-2-yl)pyrimidin-2-yl)amino)-N-(3-morpholinopropyl)benzamide]

fold increase in potency on PfGSK3 (PfGSK3): roughly 2 fold
SMILES: O=C(NC1CC1)c1ccc(Nc2nccc(-c3cc4ccccc4s3)n2)cc1 [Compound 9j, 4-((4-(Benzo[b]thiophen-2-yl)pyrimidin-2-yl)amino)-N-cyclopropylbenzamide]

activity on PfGSK3, in words (PfGSK3): no activity | activity on PfPK6, in words (PfPK6): no activity
SMILES: Cn1cc(NC(=O)c2ccc(Nc3nccc(-c4cc5ccccc5s4)n3)cc2)cn1 [Compound 9k, 4-((4-(Benzo[b]thiophen-2-yl)pyrimidin-2-yl)amino)-N-(1-methyl-1H-pyrazol-4-yl)benzamide]

activity on PfGSK3, in words (PfGSK3): inactivity
SMILES: O=C(c1ccc(Nc2nccc(-c3cccs3)n2)cc1)N1CCC(N2CCCC2)CC1 [Compound 18c, (4-(Pyrrolidin-1-yl)piperidin-1-yl)(4-((4-(thiophen-2-yl)pyrimidin-2-yl)amino)phenyl)methanone]

activity on PfGSK3, in words (PfGSK3): inactive | fold decrease in potency on PfPK6 (PfPK6; compared to thiophene 18c): more than 3 fold
SMILES: O=C(c1ccc(Nc2nccc(-c3ccco3)n2)cc1)N1CCC(N2CCCC2)CC1 [Compound 18e, (4-((4-(Furan-2-yl)pyrimidin-2-yl)amino)phenyl)(4-(pyrrolidin-1-yl)piperidin-1-yl)methanone]

LE PfPK6 (ligand efficiency) (PfPK6): 0.30
SMILES: O=C(c1ccc(Nc2nccc(-c3ccc(Cl)s3)n2)cc1)N1CCC(N2CCCC2)CC1 [Compound 18j, (4-((4-(5-Chlorothiophen-2-yl)pyrimidin-2-yl)amino)phenyl)(4-(pyrrolidin-1-yl)piperidin-1-yl)methanone]

activity on PfGSK3, in words (PfGSK3): inactive
SMILES: O=C(c1ccc(Nc2nccc(-c3ccc(-c4ccccc4)s3)n2)cc1)N1CCC(N2CCCC2)CC1 [Compound 18k, (4-((4-(5-Phenylthiophen-2-yl)pyrimidin-2-yl)amino)phenyl)(4-(pyrrolidin-1-yl)piperidin-1-yl)methanone]

fold increase in potency on PfPK6 (PfPK6; compared to its alcohol counterpart (18l)): ~2 fold
SMILES: O=C(c1ccc(Nc2nccc(-c3ccc(COCC(F)(F)F)s3)n2)cc1)N1CCC(N2CCCC2)CC1 [Compound 18m, (4-(Pyrrolidin-1-yl)piperidin-1-yl)(4-((4-(5-((2,2,2-trifluoroethoxy)methyl)thiophen-2-yl)pyrimidin-2-yl)amino)phenyl)methanone]

fold increase in potency on PfPK6 (PfPK6; compared to IKK16): 20 fold | selectivity (preference) for PfPK6 over PfGSK3 (PfPK6; ratio of IC50 values): 9 fold | no. of kinase hits (468 human kinases): 88
SMILES: O=C(c1ccc(Nc2ncc(Cl)c(-c3cc4ccccc4s3)n2)cc1)N1CCC(N2CCCC2)CC1 [Compound 18r, (4-((4-(Benzo[b]thiophen-2-yl)-5-chloropyrimidin-2-yl)amino)phenyl)(4-(pyrrolidin-1-yl)piperidin-1-yl)methanone]
reduction in selectivity (468 human kinases; S10 (1 μM) compared to IKK16): ~2 fold

activity on PfGSK3, in words (PfGSK3): did not reach our threshold
SMILES: Cc1ccc(-c2nc(Nc3ccc(C(=O)N4CCC(N5CCCC5)CC4)cc3)ncc2C)s1 [Compound 23a, (4-((5-Methyl-4-(5-methylthiophen-2-yl)pyrimidin-2-yl)amino)phenyl)(4-(pyrrolidin-1-yl)piperidin-1-yl)methanone]

no. of kinase hits (468 human kinases): 103
SMILES: O=C(c1ccc(Nc2ncc(Cl)c(-c3ccc(Cl)s3)n2)cc1)N1CCC(N2CCCC2)CC1 [Compound 23d, (4-((5-Chloro-4-(5-chlorothiophen-2-yl)pyrimidin-2-yl)amino)phenyl)(4-(pyrrolidin-1-yl)piperidin-1-yl)methanone]

IC50 (PfGSK3): < 100 nM | no. of kinase hits (468 human kinases): 64 | reduction of promiscuity (kinase hits) (468 human kinases; compared to 23d, from 103 to 64 kinase hits): ~40%
SMILES: O=C(NCCCN1CCOCC1)c1ccc(Nc2ncc(Cl)c(-c3ccc(Cl)s3)n2)cc1 [Compound 23e, 4-((5-Chloro-4-(5-chlorothiophen-2-yl)pyrimidin-2-yl)amino)-N-(3-morpholinopropyl)benzamide]

IC50 (PfGSK3): < 100 nM
SMILES: Cc1ccc(-c2nc(Nc3ccc(C(=O)NCCCN4CCOCC4)cc3)ncc2Cl)s1 [Compound 23f, 4-((5-Chloro-4-(5-methylthiophen-2-yl)pyrimidin-2-yl)amino)-N-(3-morpholinopropyl)benzamide]

activity on PfGSK3, in words (PfGSK3): did not show significant activity
SMILES: Cc1cnc(Nc2ccc(C(=O)NCCCN3CCOCC3)cc2)nc1-c1ccc(Cl)s1 [Compound 23g, 4-((4-(5-Chlorothiophen-2-yl)-5-methylpyrimidin-2-yl)amino)-N-(3-morpholinopropyl)benzamide]

LE PfPK6 (ligand efficiency) (PfPK6): 0.26 | no. of kinase hits (468 human kinases): 41
SMILES: O=C(c1ccc(Nc2nccc(-c3cc4ccccc4s3)n2)cc1)N1CCC(N2CCCC2)CC1 [IKK16, reference compound]
toxicity in a resazurin-based cell viability assay [1]: low toxicity | oral bioavailability [2]: orally bioavailable
